Laboratory results taken from ChEMBL document CHEMBL5625173, “Antimycobacterial pyridine carboxamides: From design to in vivo activity” (Eur J Med Chem, 2023).
Converted amounts (≈) assume the structure as drawn. The source made the active and inactive calls. No cut-off for these calls is given here.

Assays:
[1] = Cytotoxicity against human HepG2 cells assessed as inhibition of cell viability; type: toxicity, cell-based
[2] = test system: Mycolicibacterium smegmatis; experiment: Antimycobacterial activity against Mycobacterium smegmatis by alamar blue staining based microplate analysis; type: functional
How it was run: (§1)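 Microplate Alamar Blue assay, one of six mycobacterial strains tested (Mtb H37Rv, Mtb H37Ra, M. kansasii, M. avium, M. smegmatis, M. aurum); value reported as MIC.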

[3] = test system: Mycobacterium tuberculosis; experiment: Antimycobacterial activity against Mycobacterium tuberculosis H37Ra by alamar blue staining based microplate analysis; type: functional
How it was run: (§2)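 Microplate Alamar Blue assay. MIC values read at pH 6.6 (neutral). One acidic-pH test at pH 5.6 is footnoted separately.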

Mycobacterium kansasii = experiment: Antimycobacterial activity against Mycobacterium kansasii by alamar blue staining based microplate analysis; type: functional; how it was run: as §1
Mycobacterium avium = experiment: Antimycobacterial activity against Mycobacterium avium by alamar blue staining based microplate analysis; type: functional; how it was run: as §2
[4] = Selectivity index, ratio of IC50 for cytotoxicity against human HepG2 cells to MIC for antimycobacterial activity against Mycobacterium tuberculosis H37Rv; type: toxicity, cell-based; details: read-out: Selectivity Index
[5] = test system: Mycobacterium tuberculosis; experiment: Antimycobacterial activity against Mycobacterium tuberculosis H37Rv by alamar blue staining based microplate analysis; type: functional; how it was run: as §2
Mycolicibacterium aurum = experiment: Antimycobacterial activity against Mycobacterium aurum by alamar blue staining based microplate analysis; type: functional; how it was run: as §1
[6] = test system: Mycobacterium tuberculosis; experiment: Antimycobacterial activity against Mycobacterium tuberculosis H37Rv infected in mouse assessed as reduction in colony formation in spleen at 50 mg/kg administered for 28 days; type: functional, organism-based; details: time 28.0 day
How it was run: (§3)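 Mice infected intranasally with Mtb H37Rv; infection allowed to develop four weeks. Then dosed for 28 days with sodium salt forms as water solution by gastric tube. Lung and spleen CFU determined and compared with untreated control group.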

[7] = test system: Mycobacterium tuberculosis; experiment: Antimycobacterial activity against Mycobacterium tuberculosis H37Rv infected in mouse assessed as reduction in colony formation in lungs at 50 mg/kg administered for 28 days; type: functional, organism-based; details: time 28.0 day; how it was run: as §3

Row | SMILES | IC50 [1] [mM] | MIC [2] [µg/mL] | MIC [3] [µg/mL] | MIC (Mycobacterium kansasii) [µg/mL] | MIC (Mycobacterium avium) [µg/mL] | selectivity ratio [4] | MIC [5] [µg/mL] | MIC (Mycolicibacterium aurum) [µg/mL] | Activity [6] | Activity [7]
1 | O=C(Nc1ccc(C(=O)O)c(O)c1)c1cccc(C(F)(F)F)n1 | > 0.163 | 250 (≈ 766 µM) | 31.2 (≈ 95.8 µM) | 12.5 (≈ 38.3 µM) | 12.5 (≈ 38.3 µM) | 34.1 | 3.13 (≈ 9.59 µM) | 62.5 (≈ 192 µM) |  | 
2 | Cc1cc(C(=O)Nc2cnccn2)ccn1 | > 1 | ≥ 250 | ≥ 250 | > 100 | > 100 |  | > 100 | ≥ 250 |  | 
3 | O=C(O)c1ccc(NC(=O)c2cccc(C(F)(F)F)n2)cc1 | > 0.248 | ≥ 500 | 62.5 (≈ 201 µM) | 50 (≈ 161 µM) | > 100 |  | 50 (≈ 161 µM) | 62.5 (≈ 201 µM) |  | 
4 | O=C(O)c1ccc(NC(=O)c2ccccn2)cc1 | > 0.25 | ≥ 500 | 125 (≈ 516 µM) | > 100 | > 100 |  | > 100 | 250 (≈ 1030 µM) |  | 
5 | O=C(Nc1ccc(C(=O)O)c(O)c1)c1ccc(Cl)nc1 | > 1 | ≥ 250 | 125 (≈ 427 µM) | 12.5 (≈ 42.7 µM) | 100 (≈ 342 µM) | 188 | 1.56 (≈ 5.33 µM) | ≥ 250 | Active | inactive
6 | O=C(Nc1cnccn1)c1ccccn1 | > 1 | ≥ 500 | 250 (≈ 1250 µM) | > 100 | > 100 |  | > 100 | ≥ 500 |  | 
7 | Cc1cc(C(=O)Nc2cnccn2)cc(Cl)n1 | > 0.25 | ≥ 500 | ≥ 500 | > 100 | > 100 |  | > 100 | ≥ 500 |  | 
8 | O=C(Nc1cncc(Cl)n1)c1ccc2ccccc2n1 | > 0.025 | ≥ 125 | ≥ 125 | > 25 | > 25 |  | > 25 | ≥ 125 |  | 
9 | Nc1ccc(C(=O)O)cc1 [AMINOBENZOIC ACID] | > 1 | ≥ 500 | 250 (≈ 1820 µM) | > 100 | > 100 |  | > 100 | 250 (≈ 1820 µM) |  | 
10 | Nc1cnccn1 | > 1 | ≥ 500 | ≥ 500 | > 100 | > 100 |  | > 100 | ≥ 500 |  | 
11 | Nc1cncc(Cl)n1 | > 1 | ≥ 500 | ≥ 500 | > 100 | > 100 |  | > 100 | ≥ 500 |  | 
12 | CO[C@H]1/C=C/O[C@@]2(C)Oc3c(C)c(O)c4c(O)c(c(/C=N/N5CCN(C)CC5)c(O)c4c3C2=O)NC(=O)/C(C)=C\C=C\[C@H](C)[C@H](O)[C@@H](C)[C@@H](O)[C@@H](C)[C@H](OC(C)=O)[C@@H]1C [RIFAMPIN] | > 0.5 | 12.5 (≈ 15.2 µM) | 0.003 (≈ 0.00365 µM) |  |  |  |  | 0.198 (≈ 0.241 µM) |  | 
13 | O=C(Nc1ccc(C(=O)O)c(O)c1)c1ccccn1 | > 1 | 15.6 (≈ 60.5 µM) | 250 (≈ 968 µM) | 50 (≈ 194 µM) | > 100 | 166 | 1.56 (≈ 6.04 µM) | 62.5 (≈ 242 µM) |  | 
14 | Cc1cc(C(=O)Nc2ccc(C(=O)O)c(O)c2)cc(O)n1 | > 1 | ≥ 500 | ≥ 500 | > 100 | > 100 | 46.1 | 6.25 (≈ 21.7 µM) | ≥ 500 |  | 
15 | O=C(Nc1ccc(C(=O)O)c(O)c1)c1ccncc1 | > 1 | ≥ 125 | ≥ 125 | 50 (≈ 194 µM) | 100 (≈ 387 µM) | 82.5 | 3.13 (≈ 12.1 µM) | ≥ 125 |  | 
16 | O=C(O)c1ccc(NC(=O)c2ccc3ccccc3n2)cc1 | > 0.05 | ≥ 500 | 31.2 (≈ 107 µM) | 25 (≈ 85.5 µM) | 25 (≈ 85.5 µM) | > 0.6 | 25 (≈ 85.5 µM) | 62.5 (≈ 214 µM) |  | 
17 | O=C(Nc1cnccn1)c1ccc(Cl)nc1 | > 1 | ≥ 250 | ≥ 250 | > 100 | > 100 |  | > 100 | ≥ 250 |  | 
